Laboratory results taken from ChEMBL document CHEMBL1131331, “Structure-activity studies on anticonvulsant sugar sulfamates related to topiramate. Enhanced potency with cyclic sulfate derivatives” (J Med Chem, 1998).

Columns and labels:
Format in all cases: functional
[1] = system: Mus musculus; test: Activity against maximal electroshock seizures in mice, 4 hr following oral administration of 75 mg/kg
Summary of the method: (§1)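 Mouse maximal electroshock seizure test. An electric shock is applied through corneal electrodes, and block of the hind-limb tonic-extensor seizure is scored. Compounds are given orally, usually to 10 mice per group, and tested 4 h after dosing. The result is reported as percent of dosed animals protected at the stated dose.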

[2] = system: Mus musculus; test: Activity against maximal electroshock seizures in mice, 4 hr following oral administration of 35 mg/kg of compound; summary of the method: as §1
[3] = system: Mus musculus; test: Activity against maximal electroshock seizures in mice, 4 hr following oral administration of 300 mg/kg of compound; summary of the method: as §1
[4] = system: Mus musculus; test: Effective dose against maximal electroshock seizures in mice, at 4 hr following oral administration of 10 mg/kg of compound
[5] = system: Mus musculus; test: Inhibition of maximal electroshock seizures in mice, 4 hr following 10 mg/kg p.o. administration.; details: route oral; summary of the method: as §1

Compound | Block [1] | other results
CC(=O)NS(=O)(=O)OC[C@@]12OC[C@H]3OC(C)(C)O[C@H]3[C@@H]1OC(C)(C)O2 | 30% | 
CCNS(=O)(=O)OC[C@@]12OC[C@H]3OC(C)(C)O[C@H]3[C@@H]1OC(C)(C)O2 | 90% | Block [2]: 0%
Cc1ccc(S(=O)(=O)/N=S2\O[C@@H]3[C@@H](CO[C@@]4(COS(N)(=O)=O)OC(C)(C)O[C@@H]34)O2)cc1 (stereo partly drawn) | 0% | Block [3]: 75%
CC1(C)O[C@H]2[C@@H]3O[C@H](c4ccccc4)O[C@@H]3CO[C@@]2(COS(N)(=O)=O)O1 | 20% | Block [2]: 0%
CC1(C)O[C@H]2[C@@H]3OC(=S)O[C@@H]3CO[C@@]2(COS(N)(=O)=O)O1 | 12.5% | 
CN(C[C@@]12OC[C@H]3OC(C)(C)O[C@H]3[C@@H]1OC(C)(C)O2)S(N)(=O)=O | 0% | 
CC1(C)O[C@H]2[C@@H]3OS(=O)O[C@@H]3CO[C@@]2(COS(N)(=O)=O)O1 (stereo partly drawn) |  | ED50 [4]: 5.7 mg/kg
NS(=O)(=O)OC[C@]12CCC[C@H]1[C@@H]1OS(=O)(=O)O[C@@H]1CC2 | 0% | 
CC1(C)O[C@H]2[C@@H]3OC4(CCCC4)O[C@@H]3CO[C@@]2(COS(N)(=O)=O)O1 | 0% | 
CC1(C)O[C@H]2[C@H](Br)[C@@H](Br)CO[C@@]2(COS(N)(=O)=O)O1 | 100% | Block [5]: 0%; ED50 [4]: 21 mg/kg
CC1(C)O[C@H]2[C@@H]3OS(=O)(=O)O[C@@H]3CO[C@@]2(COS(=O)(=O)N2CCCCC2)O1 | 0% | 
NS(=O)(=O)OC[C@@]12CCC=C[C@@H]1CCC2 | 0% | 
CC1(C)O[C@@H]2[C@@H](CO[C@@]3(CCOS(N)(=O)=O)OC(C)(C)O[C@@H]23)O1 | 0% | 
CC(OS(N)(=O)=O)[C@@]12OC[C@H]3OC(C)(C)O[C@H]3[C@@H]1OC(C)(C)O2 (stereo partly drawn) | 0% | 
CCC(OS(N)(=O)=O)[C@@]12OC[C@H]3OC(C)(C)O[C@H]3[C@@H]1OC(C)(C)O2 (stereo partly drawn) | 0% | 
CC1(C)O[C@@H]2[C@@H](CO[C@@]3(COS(C)(=O)=O)OC(C)(C)O[C@@H]23)O1 | 0% | 
CC1(C)O[C@H]2[C@@H]3OC(=O)O[C@@H]3CO[C@@]2(COS(N)(=O)=O)O1 | 0% | Block [3]: 70%
CC1(C)O[C@H]2[C@@H]3OS(=O)(=O)O[C@@H]3CO[C@@]2(COS(=O)(=O)N2CCN(Cc3ccccc3)CC2)O1 | 0% | 
CO[C@@H]1[C@H](OC)CO[C@@]2(COS(N)(=O)=O)OC(C)(C)O[C@@H]12 | 0% | 
CC1(C)O[C@@H]2[C@@H](CO[C@@]3(CCS(N)(=O)=O)OC(C)(C)O[C@@H]23)O1 | 0% | 
CC1(C)O[C@H]2[C@@H]3O[C@](C)(C(C)(C)C)O[C@@H]3CO[C@@]2(COS(N)(=O)=O)O1 | 0% | 
CC1(C)C[C@H]2[C@@H]3OC(C)(C)O[C@@H]3CC[C@@]2(COS(N)(=O)=O)C1 | 0% | 
COC1(OC)O[C@@H]2[C@@H](CO[C@@]3(COS(N)(=O)=O)OC(C)(C)O[C@@H]23)O1 | 0% | 
C[C@@H]1O[C@@H]2[C@@H](CO[C@@]3(COS(N)(=O)=O)OC(C)(C)O[C@@H]23)O1 | 100% | Block [5]: 0%
CC1(C)O[C@H]2[C@@H]3O[C@@H]3CO[C@@]2(COS(N)(=O)=O)O1 | 30% | 
CCCCNS(=O)(=O)OC[C@@]12OC[C@H]3OC(C)(C)O[C@H]3[C@@H]1OC(C)(C)O2 | 80% | Block [5]: 0%
CC1(C)O[C@H]2[C@@H]3OCO[C@@H]3CO[C@@]2(COS(N)(=O)=O)O1 | 0% | 

Compound | Block [1] | other results
CC1(C)O[C@H]2[C@@H]3OC(C(F)(F)F)(C(F)(F)F)O[C@@H]3CO[C@@]2(COS(N)(=O)=O)O1 | 40% | 
CC1(C)O[C@H]2[C@@H]3OB(c4ccccc4)O[C@@H]3CO[C@@]2(COS(N)(=O)=O)O1 | 0% | 
Cc1ccc(S(=O)(=O)N=S2(=O)O[C@@H]3[C@@H](CO[C@@]4(COS(N)(=O)=O)OC(C)(C)O[C@@H]34)O2)cc1 (stereo partly drawn) |  | Block [3]: 80%
CC1(C)O[C@H]2[C@@H]3OCCO[C@@H]3CO[C@@]2(COS(N)(=O)=O)O1 | 0% | 
CC1(C)O[C@H]2[C@@H]3O[C@H](C(C)(C)C)O[C@@H]3CO[C@@]2(COS(N)(=O)=O)O1 | 0% | 
NS(=O)(=O)OC[C@@]12OC[C@H]3OC4(CCCCC4)O[C@H]3[C@@H]1OC1(CCCCC1)O2 | 0% | 
CC1(C)O[C@@H]2[C@@H](CO[C@@]3(CNS(N)(=O)=O)OC(C)(C)O[C@@H]23)O1 | 0% | 
CCC1(CC)O[C@@H]2[C@@H](CO[C@@]3(COS(N)(=O)=O)OC(CC)(CC)O[C@@H]23)O1 | 0% | Block [3]: 70%
CCO[C@@H]1[C@H](OCC)CO[C@@]2(COS(N)(=O)=O)OC(C)(C)O[C@@H]12 | 0% | Block [3]: 40%
C[C@H]1O[C@@H]2[C@@H](CO[C@@]3(COS(N)(=O)=O)OC(C)(C)O[C@@H]23)O1 | 0% | 
CC1(C)O[C@@H]2[C@@H](CO[C@@]3(COS(=O)(=O)NCc4ccccc4)OC(C)(C)O[C@@H]23)O1 | 0% | 
CC[C@@]1(C)O[C@@H]2[C@@H](CO[C@@]3(COS(N)(=O)=O)OC(C)(C)O[C@@H]23)O1 | 90% | 
CC1(C)O[C@@H]2[C@@H](CC[C@@]3(COS(N)(=O)=O)CCC[C@@H]23)O1 | 0% | 
NS(=O)(=O)OC[C@]12CCC[C@H]1[C@@H]1C[C@@H]1CC2 | 0% | 
NS(=O)(=O)OC[C@@]12OC[C@H]3OS(=O)(=O)O[C@H]3[C@@H]1OC1(CCCCC1)O2 | 0% | Block [3]: 10%
CC1(C)O[C@H]2[C@@H]3OS(=O)(=O)O[C@@H]3CO[C@@]2(COC(N)=O)O1 | 0% | 
CB1O[C@@H]2[C@@H](CO[C@@]3(COS(N)(=O)=O)OC(C)(C)O[C@@H]23)O1 | 0% | Block [3]: 50%
COc1ccc(NS(=O)(=O)OC[C@@]23OC[C@H]4OS(=O)(=O)O[C@H]4[C@@H]2OC(C)(C)O3)cc1 | 0% | 
NS(=O)(=O)OC[C@@]12CCCC[C@@H]1CCC2 | 0% | 
CC1(C)O[C@H]2CCCO[C@@]2(COS(N)(=O)=O)O1 | 0% | Block [3]: 100%
CCO[C@@H]1O[C@@H]2[C@@H](CO[C@@]3(COS(N)(=O)=O)OC(C)(C)O[C@@H]23)O1 | 0% | 
CC1(C)O[C@@H]2[C@@H](CO[C@@]3(CCCOS(N)(=O)=O)OC(C)(C)O[C@@H]23)O1 | 0% | 
CSC(=O)O[C@H]1CO[C@@]2(COS(N)(=O)=O)OC(C)(C)O[C@H]2[C@@H]1I | 90% | Block [5]: 0%; ED50 [4]: 30 mg/kg
NS(=O)(=O)OC[C@@]12OC[C@H]3O[C@@H](c4ccccc4)O[C@H]3[C@@H]1O[C@H](c1ccccc1)O2 | 0% | 
CC1(C)O[C@H]2C=CCO[C@@]2(COS(N)(=O)=O)O1 |  | Block [3]: 0%
CC1(C)O[C@H]2[C@H]3C(CO[C@@]2(COS(N)(=O)=O)O1)C3(Cl)Cl (stereo partly drawn) | 0% | 
